# CTSL1 counter-1 – Fasciola hepatica cathepsin L1 inhibitors, primary screen, counter-screen for PFM18AAP inhibitor project, biochemical, QFRET, fluorogenic peptide substrate; recombinant F. hepatica cathepsin L1, Z-Leu-Arg-MCA fluorescence; inhibition, % at 5.96 µM; 300,000 compounds, 0.49% hits; AID 1906, 2009;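 active = inhibition above the mean of all tested compounds plus 3 SD, set per screening campaign, cut at about 17% in these data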;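 also: 0% = plate median of test compound wells and 100% = 1 µM Z-Phe-Ala-diazomethylketone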
# AHR act – AHR activators, primary screen, cell-based, luminescence, luciferase reporter, human; activation, % at 5 µM; AHR-responsive luciferase reporter cells; 320,000 compounds, 2.5% hits; in the data active = activation above about 47%;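 also: 0% = vehicle wells and 100% = reference agonist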
# PfM18AAP inh-1 – PfM18AAP inhibitors, malaria aminopeptidase, primary screen, biochemical, QFRET, recombinant enzyme; M18 aspartyl aminopeptidase (Plasmodium falciparum 3D7); H-Glu-NHMec fluorogenic cleavage; inhibition, % at 7.35 µM; 290,000 compounds, 1.2% hits;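 active = inhibition above the campaign mean inhibition over all tested compounds plus 3 SD, cut at about 28% in these data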;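 also: 0% = plate median of test compound wells and 100% = 2 mM ZnCl2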
# FXN GAA850 act – FXN promoter activators, primary screen, cell-based, luciferase luminescence, HEK293 lucGAA850; HEK293 lucGAA850 FXN promoter luciferase reporter, 24 h; percent of 10 µM SAHA response; activation, % at 6 µM; 360,000 compounds, 0.56% hits; AID 540364, 2011;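 active = activation above the average of all compounds screened plus 3 SD, cutoff fixed separately per campaign, cut at about 7.5% in these data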;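 also: 0% = DMSO wells and 100% = 10 µM SAHA wells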
# SENP1 FRET inh – human SENP1 catalytic domain inhibitors, primary screen, biochemical, FRET, uHTS; inhibition, % at 10 µM; AID 624204, 2012; recombinant SENP1 catalytic domain, CyPet-SUMO1-YPet FRET cleavage; Sentrin-specific protease 1 (Homo sapiens), Q9P0U3; 360,000 compounds, 0.21% hits;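 active = inhibition at least 30% at 10 µM, raw YFP signal under a set limit, fluorescence ratio 0.5 to 1.5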;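 also: 0% = enzyme with DMSO and 100% = no enzyme wells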
#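 Test system: hSENP1 catalytic domain, recombinant; Amount: 20 pM final SENP1 enzyme; Medium: Tris pH 8 buffer plus EDTA, NaCl, BME, BSA, NP40, catalase; Schedule: 50 min enzyme reaction, room temperature, light-protected; Technique: FRET fluorescence in CFP and YFP emission channels; Controls: no-enzyme wells low, DMSO-plus-enzyme wells high control.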
# HDAC3 inhib – HDAC3 deacetylase inhibitors, primary screen, biochemical, fluorescence, cell-free homogeneous; inhibition, % at 8.3 µM; 320,000 compounds, 0.15% hits; Histone deacetylase 3 (Homo sapiens), O15379; AID 2718, 2010; recombinant HDAC3, fluorogenic peptide/trypsin coupled; in the data active = inhibition above about 26%, passing the limit was not always enough
# PfM18AAP inh-2 – PfM18AAP inhibitors, malaria aminopeptidase, confirmation, biochemical, QFRET, recombinant enzyme, triplicate. 2,400 compounds, 28% hits. AID 2170, 2009. shares compounds with PfM18AAP inh-1. inhibition, % at 7.35 µM. H-Glu-NHMec fluorogenic cleavage;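 active = mean inhibition over replicate wells above the hit cutoff set for the earlier primary screen, cut at about 29% in these data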;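 also: 0% = median of test compound wells and 100% = 2 mM ZnCl2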
# CTSL1 counter-2 – cathepsin L1 inhibitors, retest, confirmation, counter-screen for PFM18AAP inhibitor project, biochemical, QFRET, triplicate; shares compounds with PfM18AAP inh-1; purified cathepsin L1, Z-Leu-Arg-MCA fluorescence; inhibition, % at 5.96 µM; 2,400 tested, under 10 active; AID 2178, 2009;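 active = average inhibition across replicates above the hit cutoff set in the earlier primary screen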;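 also: 0% = median of test compound wells and 100% = Z-Phe-Ala-diazomethylketone 1 µM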
# Numbers without * were called inactive; ? = inconclusive; nt = no result shown. This is a sample that favours compounds with a hit; in the whole collection about 4.2% have one here.
SMILES,CTSL1 counter-1,AHR act,PfM18AAP inh-1,FXN GAA850 act,SENP1 FRET inh,HDAC3 inhib,PfM18AAP inh-2,CTSL1 counter-2
CCCOc1ccc(/C=c2\sc3ncnn3c2=O)cc1,3,-2,73*,0,3,-4,39*,3
O=C(CCC(=O)OCC(=O)c1ccc([N+](=O)[O-])cc1)Nc1ccccc1Cl,-12,0,40*,-1,2,5,-6,-21
O=C(O)CC(Cc1ccccc1)(C(=O)O)c1ccccc1 (centres undefined),-5,0,2,1,1,?,nt,nt
Cc1c(Cl)c([N+](=O)[O-])nn1CC(=O)N1CCN(C23CC4CC(CC(C4)C2)C3)CC1,0,-1,-9,-2,-3,1,nt,nt
O=C(NC1CCCC1)C(c1cccnc1)N(C(=O)c1csnn1)c1ccccc1Cl (centres undefined),-4,-1,-4,2,0,-11,nt,nt
Oc1ccc(C(=S)N2CCN(Cc3ccccc3)CC2)cc1,3,3,54*,3,4,10,-18,1
COC(=O)[C@@]12C[C@@H](CC(=O)NCC3CCCCC3)C(=O)N(Cc3ccco3)C1=CCC(C)(C)C2,nt,nt,nt,nt,-6,nt,nt,nt
COc1ccc(NC(=O)CN(C)C(=O)c2cn(-c3ccccc3)nc2-c2ccc(Cl)cc2)cc1,-2,3,nt,-1,1,-4,nt,nt
CC(=O)NC(c1ccco1)c1ccc2cccnc2c1O (centres undefined),-3,-2,48*,-6,-1,9,-13,5
O=C(N[C@H](CO)c1ccccc1)[C@H]1O[C@@H](n2ccc(=O)[nH]c2=O)[C@H](O)[C@@H]1O,nt,nt,nt,nt,1,nt,nt,nt
Nc1ccc(C(=O)NC23CC4CC(CC(C4)C2)C3)cc1,1,-1,5,1,2,2,nt,nt
Cc1cccc(-n2c(C)nc3cc(C(=O)NCCN4CCOCC4)ccc32)c1,nt,nt,nt,-2,1,nt,nt,nt
CCOC(=O)c1ccc(CC(=O)c2ccc(O)c(O)c2O)o1,nt,nt,48*,0,3,nt,0,0
Cc1ccc(-n2c(C)n[nH]c2=S)cc1C,-4,2,25,3,3,9,nt,nt
CC1(C)CC(=O)C=C(c2n[nH]nc2-c2ccccc2)C1,nt,nt,nt,1,1,nt,nt,nt
CC(=O)OCC(C)n1[nH]c2ccccc2c1=O (centres undefined),nt,nt,nt,nt,4,nt,nt,nt
Nc1nncn1C(=O)c1cc(Br)ccc1Cl,-1,-1,46*,2,3,nt,48*,10
Oc1ccc(/C=N/Nc2ccc(Cl)nn2)cc1O,4,6,47*,6,3,nt,18,4
NNc1nnc2c3cc(F)ccc3n(CCc3ccccc3)c2n1,5,2,44*,-1,0,-2,3,6
NNc1nc2cc3c(cc2s1)OCCO3,-1,28,52*,1,-12,-3,9,-5
CCCCn1c(N)c(N(CCOC)C(=O)c2oc3ccc(OCC)cc3c2C)c(=O)[nH]c1=O,-1,4,nt,1,-12,5,nt,nt
O=[N+]([O-])c1ccc(N/N=C/c2ccc(O)c(O)c2O)c(S(=O)(=O)N2CCOCC2)c1,nt,nt,37*,1,7,nt,-29,-7
CSc1ccc(Cl)c(C(=O)NCCOc2ccccc2)c1,0,-3,-4,4,3,5,nt,nt
NCCc1ccc(O)c(O)c1,0,3,73*,-1,2,-2,66*,-4

# Source: PubChem BioAssay (several laboratories)
